ChEMBL document CHEMBL4665666, “Discovery and characterization of trypanocidal cysteine protease inhibitors from the 'malaria box'” (Eur J Med Chem, 2019)

Experiments:
[1] = target: Cruzipain (Trypanosoma cruzi) (UniProt P25779); test: Inhibition of recombinant Trypanosoma cruzi cruzain at 5 uM using Z-FR-AMC as substrate and measured at 12 sec interval for 5 mins without preincubation by fluorimetric analysis relative to control
Summary of the method: (§1)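 Recombinant rhodesain or cruzain (1 nM) in 0.1 M sodium acetate pH 5.5, 0.01% Triton X-100, 1 mM β-mercaptoethanol. Compound at a single concentration, either without or after 10 min enzyme pre-incubation. Inhibition is relative to DMSO, with E-64 as positive control. Done in duplicate (primary screen) or triplicate.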

[2] = target: Cruzipain (Trypanosoma cruzi) (UniProt P25779); test: Inhibition of recombinant Trypanosoma cruzi cruzain at 5 uM using Z-FR-AMC as substrate preincubated for 10 mins followed by substrate addition and measured at 12 sec interval for 5 mins by fluorimetric analysis relative to control; conditions: time 15.0 min; summary of the method: as §1
[3] = target: Rhodesain (Trypanosoma brucei rhodesiense) (UniProt Q95PM0); test: Inhibition of recombinant Trypanosoma brucei rhodesain expressed in Pichia pastoris at 5 uM using Z-FR-AMC as substrate and measured at 12 sec interval for 5 mins without preincubation by fluorimetric analysis relative to control; summary of the method: as §1
[4] = target: Rhodesain (Trypanosoma brucei rhodesiense) (UniProt Q95PM0); test: Inhibition of recombinant Trypanosoma brucei rhodesain expressed in Pichia pastoris at 5 uM using Z-FR-AMC as substrate preincubated for 10 mins followed by substrate addition and measured at 12 sec interval for 5 mins by fluorimetric analysis relative to control; conditions: time 15.0 min; summary of the method: as §1

Rhodesain (Trypanosoma brucei rhodesiense), sequence (Q95PM0 1-450): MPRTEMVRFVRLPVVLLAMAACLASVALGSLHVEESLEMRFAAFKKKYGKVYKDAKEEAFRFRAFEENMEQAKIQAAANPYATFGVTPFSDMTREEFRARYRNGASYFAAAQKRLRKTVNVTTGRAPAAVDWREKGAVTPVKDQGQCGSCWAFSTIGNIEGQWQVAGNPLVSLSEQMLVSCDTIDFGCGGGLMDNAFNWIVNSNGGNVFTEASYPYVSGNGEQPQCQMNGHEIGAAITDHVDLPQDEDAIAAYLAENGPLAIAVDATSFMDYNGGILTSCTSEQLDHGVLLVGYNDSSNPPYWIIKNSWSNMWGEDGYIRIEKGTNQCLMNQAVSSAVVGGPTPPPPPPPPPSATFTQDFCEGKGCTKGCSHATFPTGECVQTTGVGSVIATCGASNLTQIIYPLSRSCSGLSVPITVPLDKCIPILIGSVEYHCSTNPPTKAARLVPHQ
Cruzipain (Trypanosoma cruzi), sequence (P25779 123-467 limits assumed): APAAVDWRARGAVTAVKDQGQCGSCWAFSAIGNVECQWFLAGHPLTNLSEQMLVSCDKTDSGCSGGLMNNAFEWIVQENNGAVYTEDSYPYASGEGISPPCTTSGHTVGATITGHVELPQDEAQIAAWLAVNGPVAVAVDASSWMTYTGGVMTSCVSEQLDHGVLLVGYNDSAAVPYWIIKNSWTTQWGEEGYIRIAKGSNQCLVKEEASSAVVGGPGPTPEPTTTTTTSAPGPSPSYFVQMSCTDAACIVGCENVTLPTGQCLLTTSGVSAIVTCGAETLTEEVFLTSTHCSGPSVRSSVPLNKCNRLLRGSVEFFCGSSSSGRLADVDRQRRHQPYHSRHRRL

| SMILES | inhibition [1] [%] | inhibition [2] [%] | inhibition [3] [%] | inhibition [4] [%] |
| --- | --- | --- | --- | --- |
| Cc1ccnc(NC(c2cccc(OCc3ccccc3)c2)c2ccc3cccnc3c2O)c1 (centres undefined) | 6.7 | 51.3 | 0 | 16.2 |
| Cc1ccc(N2C(=O)C3C(C2=O)C2(c4ccccc4)C(=O)C3(c3ccccc3)C(c3ccccc3)=C2c2ccccc2)cc1 (centres undefined) | 9.2 | 33.6 | 22.3 | 56.3 |
| CCCc1c(CC)c(=N)c2ccccc2n1C | 21.5 | 54.8 | 29.4 | 59.5 |
| CCOC(=O)c1cnc2ccc(CC)cc2c1O | 6 | 5.8 | 0 | 52.4 |
| CC(C)(C)c1ccc2c(c1)CN(Cc1ccc(Cl)cc1)CO2 | 52.3 | 51.5 | 28.8 | 61.3 |
| CCCOCc1cc(CN2CCN(c3cccc(Cl)c3)CC2)c(O)c2ncccc12 | 37.1 | 75.3 | 36.4 | 87.6 |
| COc1ccc(CNC(=O)c2cc3c(=O)n4ccccc4nc3n(CCc3ccccc3)c2=N)cc1 | 45.7 | 69.9 | 43.5 | 66.9 |
| O=C(CSc1ccc2nnc(-c3cccc(F)c3)n2n1)Nc1ccc2c(c1)OCO2 | 10.2 | 67.7 | 10.3 | 61.6 |
| COc1ccc(-c2nc3cc(Cc4ccc5[nH]c(-c6ccc(OC)cc6)nc5c4)ccc3[nH]2)cc1 | 100 | 79.9 | 98.6 | 98.7 |
| O=C(O)C1Cc2c([nH]c3ccccc23)C(c2ccc(Cl)cc2Cl)N1 (centres undefined) | 5 | 9.5 | 0.7 | 78.6 |
| Cc1ccccc1OCCSc1nc2ccc(NC(=O)c3ccccc3)cc2s1 | 52.3 | 76.7 | 48.3 | 59 |
| COc1ccc(C2c3ccc4ccccc4c3Oc3ncn(CCCN(C)C)c(=N)c32)cc1 (centres undefined) | 55.6 | 73.2 | 60.9 | 77.8 |
| CCC(C)NCC(O)(c1ccc(Cl)cc1)c1ccc(Cl)cc1 (centres undefined) | 32 | 67.2 | 29.1 | 80.9 |
| COc1ccc(C2c3ccc4ccccc4c3Oc3ncn(CCCn4ccnc4)c(=N)c32)cc1OC (centres undefined) | 41.8 | 59.5 | 33.4 | 41 |
| COc1ccc(/C=C2/SC(Nc3ccc(F)cc3)=NC2=O)c(OC)c1 | 29.3 | 54.4 | 21.4 | 54.8 |
| COc1ccc(C(=O)NC(c2ccccc2Cl)c2cc(Cl)c3cccnc3c2O)cc1 (centres undefined) | 17.1 | 100 | 29.4 | 49.4 |
| COc1ccc(NC(=O)C2c3ccccc3C(=O)N(CC(C)C)C2c2cccs2)cc1 (centres undefined) | 3.3 | 0 | 0.1 | 78.7 |
| CCN(CC)CCNc1ncnc2c1[nH]c1ccc(Br)cc12 | 57 | 28.5 | 27.5 | 2.7 |
| COc1cc(OC)c(N(C)C(=O)c2cc3c(s2)-c2ccccc2S(=O)(=O)C3)cc1Cl | 6.4 | 38.1 | 20.7 | 57.9 |
| CC(C)OCc1cc(CN2CCN(c3cccc(Cl)c3)CC2)c(O)c2ncccc12 | 49 | 98.2 | 8.3 | 83.7 |
| CN(N=O)C1=C(NC2CCCCC2)C(=O)c2ccccc2C1=O | 34.8 | 68.2 | 38.7 | 39.5 |

| SMILES | inhibition [1] [%] | inhibition [2] [%] | inhibition [3] [%] | inhibition [4] [%] |
| --- | --- | --- | --- | --- |
| COc1ccccc1C(=O)ON=C(N)Cc1cccc2ccccc12 | 32 | 54.9 | 1.4 | 54.3 |
| COCCN(C(=O)Cc1cccs1)C(C(=O)NCc1ccc(OC)cc1)c1ccc(C(C)C)cc1 (centres undefined) | 40.6 | 67.5 | 38.5 | 86.7 |
| COc1cc(C(=O)ON=C(N)Cc2cccc3ccccc23)cc(OC)c1OC | 14 | 51.1 | 0 | 46.8 |
| O=C(Nc1ccc(-c2nc3cc(NC(=O)c4ccc(Cl)cc4)ccc3[nH]2)cc1)c1ccc(Cl)cc1 | 15 | 35.3 | 4.6 | 56.1 |
| O=C(Nc1cccc(-c2nc3ccccc3[nH]2)c1)c1cccc(NC(=O)c2ccco2)c1 | 96.7 | 94.7 | 40.1 | 53.9 |
| Fc1ccc2[nH]c3c(NCCCN4CCOCC4)ncnc3c2c1 | 50.7 | 63.9 | 17.6 | 41.6 |
| CCc1ccc(Nc2cc(C)c3ccc(O)cc3n2)cc1 | 32.8 | 55 | 36.5 | 38.1 |
| O=C1c2ccccc2-c2nnc(-c3ccc(Br)cc3)cc21 | 47.8 | 96.3 | 32.7 | 68.8 |
| CCOc1ccc(C2N(C)c3ccccc3N2C)cc1 | 21.8 | 48.3 | 30.3 | 57.7 |
| O=C(NC1CCN(Cc2ccccc2)CC1)c1cc(-c2ccncc2)nc2ccc(Cl)cc12 | 15.2 | 56.5 | 20.9 | 41.2 |
| CCCCCCc1cc2cc(-c3csc(/C=C/c4ccccc4)n3)c(=O)oc2cc1O | 8.9 | 38.3 | 28.6 | 51.2 |
| Nc1ccc(-c2nc3cc(Oc4ccc(Oc5ccc6[nH]c(-c7ccc(N)cc7)nc6c5)cc4)ccc3[nH]2)cc1 | 88.6 | 91.5 | 13.3 | 78.2 |
| Oc1ccc(C(=C(Cl)Cl)c2ccc(O)cc2)cc1 | 31.1 | 60.5 | 22.6 | 62.1 |
| CCCCCn1c(=N)n(CC(O)COc2cccc(C)c2)c2ccccc21 (centres undefined) | 55.2 | 87.2 | 40.2 | 69.9 |
| COc1cc2c3cc1Oc1c(OC)c(OC)cc4c1C(Cc1ccc(O)c(c1)Oc1ccc(cc1)CC3N(C)CC2)N(C)CC4 (centres undefined) | 22.4 | 41.7 | 19.7 | 51.4 |
| COc1ccc(/C=C2/SC(=Nc3ccccc3)NC2=O)cc1 | 43.1 | 73.8 | 35.6 | 70.5 |
| O=C(NC1CCN(Cc2ccccc2)CC1)c1cc(C(=O)NC2CCN(Cc3ccccc3)CC2)cc(C(=O)NC2CCN(Cc3ccccc3)CC2)c1 | 41 | 60.5 | 45.4 | 49.2 |
| CCOc1cc(CNC(C)C(O)c2ccccc2)cc(Cl)c1OCC (centres undefined) | 21.7 | 46.8 | 32.9 | 61.8 |
| Cn1c(=O)c2cc(C(=O)NCCCN3CCCCCC3)sc2c2ccccc21 | 22.9 | 50.5 | 22.4 | 41.3 |
| O=C(c1ccccc1F)N(Cc1ccc(Cl)cc1)c1ccccn1 | 40.7 | 91.6 | 45.8 | 75 |
